From the RNAGym collection of RNA variant scans (doi:10.1126/science.aae0568)
This sample holds only a part of the variants without activity.

B1: tRNA (parent)
chain: GUUCCGUUGGCGUAAUGGUAACGCGUCUCCCUCCUAAGGAGAAGACUGCGGGUUCGAGUCCCGUACGGAACG

Variants of: B1
Assay: yeast fitness relative to wild type (ratio to wild type); higher = fitter; tRNA-Arg(CCU), competitive growth, 37 C, YPD
How it was run: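 Variants of the tRNA-Arg(CCU) gene, chemically synthesised with a 3% per-site mutation rate at 69 sites, were placed at the native genomic locus in Saccharomyces cerevisiae. The pooled strains were competed in YPD at 37°C for 24 hours in six parallel replicates. Gene amplicons from the start population and from each end population were read by 100-nucleotide paired-end sequencing. Darwinian fitness relative to wild type came from changes in genotype frequencies; genotypes needed ≥ 100 starting reads, and estimates < 0.5 were set to 0.5.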

Row | Variant | yeast fitness
1 | A15U U28A A40C C46G | ≤ 0.5
2 | A15U U28C G44A A57G | ≤ 0.5
3 | A15U U19C C31U A40C A57U | ≤ 0.5
4 | U16A C46U C55A | ≤ 0.5
5 | A15U G52C G68A | ≤ 0.5
6 | A15U G23A G68C | ≤ 0.5
7 | U16A C30A | 0.912
8 | U16A C30U | 0.817
9 | U16A C30G | 0.567
10 | U16A A21C A36G G44A U59A | ≤ 0.5
11 | A15U C49G | 0.671
12 | A15U G48C | 0.669
13 | A15U G39A A57G | ≤ 0.5
14 | A15U U28A G44A U64C | ≤ 0.5
15 | U16A A37G A43G | ≤ 0.5
16 | A15U U32C G52C | 0.539
17 | U16A | 0.992
18 | A15U G25C C61G | ≤ 0.5
19 | A15U U28A C33G G56A | ≤ 0.5
20 | A15U U28A C49U U59A C66A | ≤ 0.5
21 | A15U G44C G68C | ≤ 0.5
22 | U16A A45G G58A | 0.591
23 | U16A A45U | 1
24 | A15U C31G C33G A42U | ≤ 0.5

Row | Variant | yeast fitness
25 | U16A A36G G51A U64C A65G | ≤ 0.5
26 | A15U U32G G44A G52A C61U A69C | ≤ 0.5
27 | U16A C31A | 0.645
28 | U16A C31U | 0.979
29 | U16A A20C C22U C33U A42G | ≤ 0.5
30 | U16A C24U A42U A45U U53A G56A | ≤ 0.5
31 | U16A C22A C66U | 0.675
32 | A15U G44A | 0.65
33 | A15U C46A U53A A69G | ≤ 0.5
34 | U16A C29U A37G | ≤ 0.5
35 | U16A C27G C49A A69G | 0.532
36 | A15U G38C C46U A69U A70G | ≤ 0.5
37 | U16A A57C C66U A69C | ≤ 0.5
38 | U16A C34A A40U G44A G63A | ≤ 0.5
39 | U16A C46A | 0.92
40 | U16A C46U | 1.04
41 | A15U C49U G56A C61G | ≤ 0.5
42 | A15U C27A A65C A69C | 0.577
43 | U16A A20U G50A | 0.513
44 | U16A C30A A43C | 1.04
45 | U16A C31G A69U | 0.601
46 | A15U G50C C60U | ≤ 0.5
47 | U16A C24G A43C G63A | ≤ 0.5
48 | A15U C31G C33U A37C A65U G67A | ≤ 0.5

Row | Variant | yeast fitness
49 | A15U U16C A65G | ≤ 0.5
50 | A15U C31A A70G | ≤ 0.5
51 | A15U U19A C24A | 0.641
52 | A15U C27A U35C U54C U64C | ≤ 0.5
53 | A15U G23C C33A G63C G68U | ≤ 0.5
54 | A15U C33U A36G C62G A69C | ≤ 0.5
55 | A15U G25C | 0.583
56 | U16A C22G A45C | 0.607
57 | A15U U26G U35A G41A | ≤ 0.5
58 | A15U C33G G50A | 0.625
59 | U16A A45C G63C U64C C66U | ≤ 0.5
60 | U16A A20G A21G C34U G44A C61A G67C | ≤ 0.5
61 | A15U C34G A37G A40C C62U A65U | ≤ 0.5
62 | A15U G23C C29U G50A | 0.616
63 | A15U G50A C55G | 0.666
64 | U16A C24G U47C | 0.536
65 | A15U C46G A70U | 0.56
66 | A15U C62G | 0.646
67 | U16A A20C C24G C33G | ≤ 0.5
68 | U16A C22U U28C U32C A42G C55G | ≤ 0.5
69 | U16A A42G C49G | 0.542
70 | A15U C29G C34U C66U | ≤ 0.5
71 | A15U G25A G44C G67U | 0.522
72 | A15U U47A G58A A65C | ≤ 0.5

Row | Variant | yeast fitness
73 | A15U U26C | 0.81
74 | A15U U26A | 0.666
75 | U16A C24U C30G U35A C49A G67C | 0.751
76 | A15U G17A | 0.707
77 | A15U C31A C62U | 0.573
78 | A15U G25A A36U | 0.586
79 | A15U C27A C61U | ≤ 0.5
80 | A15U C27A C61G | ≤ 0.5
81 | A15U U53G A57C A69U | 0.625
82 | U16A A37C C60A U64C | ≤ 0.5
83 | A15U C46G | 0.825
84 | A15U C46U | 0.978
85 | A15U C46A | 0.719
86 | A15U C46U A65U G68C | ≤ 0.5
87 | A15U C30U A57G | ≤ 0.5
88 | U16A A42C U54A | ≤ 0.5
89 | A15U C34A A40U G52A G68A | ≤ 0.5
90 | U16A A20G | 0.961
91 | U16A A20U | 0.855
92 | A15U C30G G38A U54C | 0.553
93 | U16A A37G A40C G58A | 0.604
94 | A15U U16G G39A C60G A70G | ≤ 0.5
95 | A15U C27A G56C G63A | ≤ 0.5
96 | A15U C31A C49G | 0.576

Row | Variant | yeast fitness
97 | A15U U19C G38C | 0.589
98 | U16A C30U A40C G48C G67C | ≤ 0.5
99 | A15U G18C A36G A37C G50A | ≤ 0.5
100 | U16A A45C G63C U64C | ≤ 0.5
101 | A15U C31G C34U A40C | 0.531
102 | A15U C30G G50A | ≤ 0.5
103 | A15U G18A A57U | ≤ 0.5
104 | A15U C27G U59C | ≤ 0.5
105 | A15U G23C C34G C55G | ≤ 0.5
106 | U16A C31A C33A U35C U47A | ≤ 0.5
107 | U16A A20G C62A | 0.546
108 | U16A C30U A36U G63A | ≤ 0.5
109 | U16A A21C | 0.686
110 | A15U C29U C66A | 0.57
111 | A15U U26A C60U G67A | ≤ 0.5
112 | A15U G23C G41A C49A | ≤ 0.5
113 | U16A C31A A65C | ≤ 0.5
114 | A15U G18A U35C G58A | ≤ 0.5
115 | A15U U26A A57C | ≤ 0.5
116 | A15U G23U C24G | ≤ 0.5
117 | U16A C34U G38A A42U | ≤ 0.5
118 | A15U G38A | 0.635
119 | A15U C31U C46G G63A A65G A70U | ≤ 0.5
120 | A15U G38C G39A A43C | ≤ 0.5

Row | Variant | yeast fitness
121 | U16A A40C C55A C66A | ≤ 0.5
122 | A15U C34G A37G A40C | 0.59
123 | U16A A43C C49U | 0.656
124 | U16A C33G | 0.612
125 | U16A A21U C27U A40U A65U A70C | ≤ 0.5
126 | U16A C27U C49U | 0.61
127 | A15U U19A A36U U54A | ≤ 0.5
128 | A15U C31A | 0.588
129 | A15U C31U | 0.707
130 | A15U C31G | 0.676
131 | A15U U19A | 0.767
132 | A15U G23C A45U G52A | ≤ 0.5
133 | A15U C27A C62A A69U | ≤ 0.5
134 | A15U C30G A36C C60A C61U | ≤ 0.5
135 | A15U U16C A40U | ≤ 0.5
136 | A15U G23A A40C A57G C61U A65C | 0.629
137 | U16A A21U C46U C61G | ≤ 0.5
138 | U16A A20U C24G C33G A65G C66A | ≤ 0.5
139 | A15U G18A A40C A43C C46G A69C | ≤ 0.5
140 | A15U U28A C33G A65G | ≤ 0.5
141 | A15U C27A C49G U64A | 0.639
142 | A15U G38C A43C | ≤ 0.5
143 | A15U U19A A20G A40U A43U C60G C62U G68C | ≤ 0.5
144 | A15U C33G C62G | 0.602

Row | Variant | yeast fitness
145 | U16A C24A C30G C34U U47C | ≤ 0.5
146 | A15U G25A C46U G56A | 1.04
147 | U16A C33G A36U | 0.57
148 | U16A C46A A69U | 0.715
149 | U16A C22A C29U A36G A45C | ≤ 0.5
150 | A15U G25A G44C | 0.566
151 | U16A A21C C29U | ≤ 0.5
152 | A15U C60G A65U | ≤ 0.5
153 | A15U G18A C27U U35C G41A C49U U53A | 0.603
154 | U16A A42G | 0.749
155 | A15U U19A A45C C55U A57U | 0.583
156 | A15U G25C A57G | ≤ 0.5
157 | A15U C34G A37G A40C U64C | ≤ 0.5
158 | U16A C30G G50A A70G | ≤ 0.5
159 | U16A A45C A69C | 0.662
160 | U16A C22G U26C C34G A37C A40U A45G C62A | ≤ 0.5
161 | U16A C22A G56A | 0.696
162 | A15U G23C A37G | ≤ 0.5
163 | A15U C30U A40G C55U | 0.653
164 | A15U G18A A37G G50A | ≤ 0.5
165 | A15U G23C A45U C62A | ≤ 0.5
166 | A15U C27U | 0.699
167 | U16A C29G C31G C55A C62U A69C | ≤ 0.5
